Assay results published in ChEMBL document CHEMBL4033721, “Design, synthesis and evaluation of indole-2-carboxamides with pan anti-mycobacterial activity” (Bioorg Med Chem, 2017).
In brackets after ≈: the same amount, converted by molar mass.

Assays:
[1] = Antimycobacterial activity against Mycobacterium massiliense isolate CRM0019 after 8 days by resazurin microtiter based colorimetric assay; format: functional, Mycobacterium abscessus subsp. massiliense; details: Mycobacteroides abscessus, isolate CRM0019, 192 h
In short: (§1)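 Resazurin microtiter plate MIC, read by visual scan for growth, in Mueller Hinton II broth. Strains include clinical isolates of M. abscessus complex, M. chelonae, M. avium, M. intracellulare, M. xenopi, P. aeruginosa PAO-1 and S. aureus ATCC 25923.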

[2] = test system: Mycobacterium avium; assay: Antimycobacterial activity against Mycobacterium avium isolate 104 after 8 days by resazurin microtiter based colorimetric assay; format: functional; details: isolate 104, 192 h
In short: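 M. avium 104 MICs were read by resazurin microtiter colorimetric assay in 96-well plates, with growth scored visually, in Mueller Hinton II medium.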

[3] = Antimycobacterial activity against Mycobacterium bolletii ATCC 14472 after 8 days by resazurin microtiter based colorimetric assay; format: functional; details: Mycobacteroides abscessus, ATCC 14472, 192 h; in short: as §1
[4] = test system: Mycobacteroides chelonae; assay: Antimycobacterial activity against Mycobacterium chelonae ATCC 35752 after 8 days by resazurin microtiter based colorimetric assay; format: functional; details: ATCC 35752, 192 h; in short: as §1
[5] = test system: Mycobacterium xenopi; assay: Antimycobacterial activity against wild type Mycobacterium xenopi isolate 4042 after 8 days by resazurin microtiter based colorimetric assay; format: functional; details: isolate 4042, 192 h; in short: as §1
[6] = Antimycobacterial activity against Mycobacterium massiliense isolate CIP108297 after 8 days by resazurin microtiter based colorimetric assay; format: functional, Mycobacterium abscessus subsp. massiliense; details: Mycobacteroides abscessus, isolate CIP108297, 192 h; in short: as §1
[7] = test system: Mycobacteroides abscessus; assay: Antimycobacterial activity against Mycobacterium abscessus isolate DCI 21 after 8 days by resazurin microtiter based colorimetric assay; format: functional; details: isolate DCI 21, 192 h; in short: as §1
[8] = test system: Mycobacteroides abscessus; assay: Antimycobacterial activity against Mycobacterium abscessus ATCC 19977 after 8 days by resazurin microtiter based colorimetric assay; format: functional; details: ATCC 19977, 192 h; in short: as §1
[9] = test system: Mycobacterium tuberculosis; assay: Antimycobacterial activity against Mycobacterium tuberculosis H37Rv MC2-6206 after 8 days by resazurin microtiter based colorimetric assay; format: functional; details: H37Rv MC2-6206, 192 h
In short: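 MIC was measured by resazurin microtiter colorimetric assay with visual growth scoring. Medium was 7H9-ADC–0.05% tyloxapol with 0.2% casaminoacids, 48 µg/ml pantothenate and 50 µg/ml L-leucine.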

[10] = test system: Mycobacterium avium-intracellulare; assay: Antimycobacterial activity against Mycobacterium avium-intracellulare isolate 1956 after 8 days by resazurin microtiter based colorimetric assay; format: functional; details: isolate 1956, 192 h; in short: as §1
[11] = test system: Mycolicibacterium smegmatis; assay: Antimycobacterial activity against Mycobacterium smegmatis isolate MC2 155 after 8 days by resazurin microtiter based colorimetric assay; format: functional; details: str. MC2 155, 192 h

| SMILES | MIC [1] [µg/mL] | MIC [2] [µg/mL] | MIC [3] [µg/mL] | MIC [4] [µg/mL] | MIC [5] [µg/mL] | MIC [6] [µg/mL] | MIC [7] [µg/mL] | MIC [8] [µg/mL] | MIC [9] [µg/mL] | MIC [10] [µg/mL] | MIC [11] [µg/mL] |
| --- | --- | --- | --- | --- | --- | --- | --- | --- | --- | --- | --- |
| CC1CCC(NC(=O)c2cc3ccccc3[nH]2)CC1 (mixture of isomers) | 16 | > 32 | 16 | 16 | 16 | 16 | > 32 | > 32 | 5 | > 32 | 12.5 |
| Cc1cc(C)c2cc(C(=O)NC34CC5CC(CC(C5)C3)C4)[nH]c2c1 | > 32 | > 32 | > 32 | > 32 | > 32 | > 32 | 32 (≈ 99.2 µM) | > 32 | 0.0195 (≈ 0.0605 µM) | > 32 | 1.25 to 2.5 (≈ 3.88 to 7.75 µM) |
| Cc1cc(C)c2cc(C(=O)NC3C4CC5CC(C4)CC3C5)[nH]c2c1 (configuration not stated) | > 32 | > 32 | > 32 | > 32 | 0.5 to 1 (≈ 1.55 to 3.1 µM) | > 32 | > 32 | > 32 | 0.04 (≈ 0.124 µM) | > 32 | > 20 |
| O=C(NCC12CC3CC(CC(C3)C1)C2)c1cc2ccccc2[nH]1 | > 32 | > 32 | 2 (≈ 6.48 µM) | 1 (≈ 3.24 µM) | 4 (≈ 13 µM) | 2 (≈ 6.48 µM) | 2 (≈ 6.48 µM) | 2 (≈ 6.48 µM) | > 5 | > 32 | > 20 |
| CC(NC(=O)c1cc2ccccc2[nH]1)C12CC3CC(CC(C3)C1)C2 (configuration not stated) | 8 (≈ 24.8 µM) | > 32 | 16 (≈ 49.6 µM) | 2 (≈ 6.2 µM) | 8 (≈ 24.8 µM) | 8 (≈ 24.8 µM) | 16 (≈ 49.6 µM) | 16 (≈ 49.6 µM) | > 5 | 32 (≈ 99.2 µM) | > 20 |
| O=C(NC1CCCCCC1)c1cc2ccccc2[nH]1 | > 32 |  | > 32 | > 32 |  | > 32 | > 32 | > 32 | > 5 |  | > 20 |
| CCCCCCCCNC(=O)c1cc2c(C)cc(C)cc2[nH]1 | > 32 | > 32 | > 32 | > 32 | > 32 | > 32 | > 32 | > 32 | > 20 | > 32 | 2.5 to 5 (≈ 8.32 to 16.6 µM) |
| Cc1cc(C)c2cc(C(=O)NC(C)C34CC5CC(CC(C5)C3)C4)[nH]c2c1 (configuration not stated) | 8 (≈ 22.8 µM) | > 32 | 16 (≈ 45.6 µM) | 16 (≈ 45.6 µM) | > 32 | 8 (≈ 22.8 µM) | > 32 | 16 (≈ 45.6 µM) | 0.31 (≈ 0.884 µM) | > 32 | > 20 |
| CCCCCCCNC(=O)c1cc2c(C)cc(C)cc2[nH]1 | > 32 | > 32 | 32 (≈ 112 µM) | > 32 | > 32 | > 32 | > 32 | > 32 | > 5 | > 32 | 5 (≈ 17.5 µM) |
| Cc1cc(C)c2cc(C(=O)N[C@H]3CC[C@H](C)CC3)[nH]c2c1 | ≤ 0.06 | > 32 | ≤ 0.06 | ≤ 0.06 | 0.25 to 1 (≈ 0.879 to 3.52 µM) | ≤ 0.06 | ≤ 0.06 | ≤ 0.06 | 0.31 (≈ 1.09 µM) | > 32 | > 20 |
| Cc1cc(C)c2cc(C(=O)NC3CCCC3)[nH]c2c1 | 8 (≈ 31.2 µM) | > 32 | 2 (≈ 7.8 µM) | 2 (≈ 7.8 µM) | 8 to 16 (≈ 31.2 to 62.4 µM) | 8 (≈ 31.2 µM) | 4 (≈ 15.6 µM) | 4 (≈ 15.6 µM) | 2.5 (≈ 9.75 µM) | > 32 | 5 (≈ 19.5 µM) |
| O=C(NC1CCCCCCC1)c1cc2ccccc2[nH]1 | 32 (≈ 118 µM) | > 32 | 32 (≈ 118 µM) | > 32 | 2 (≈ 7.4 µM) | > 32 | > 32 | > 32 | 0.39 (≈ 1.44 µM) | > 32 | 25 (≈ 92.5 µM) |
| O=C(NC1CCCC1)c1cc2ccccc2[nH]1 | > 32 |  | > 32 | > 32 |  | > 32 | > 32 | > 32 | > 10 |  | > 25 |
